# Results collected from several papers.
# Protocols differ between the studies behind these lines.
# Target: Serine/threonine-protein kinase mTOR (MTOR, Homo sapiens, UniProt P42345)
SMILES,test,conditions,measurement,value
O=C(CSc1nc2nccnc2c(=O)n1CCc1ccccc1)Nc1ccccc1,"enzyme activity, inhibitor",10 µM,inhibition,31%
CNCc1ccc(-c2cc(-c3nc(-c4ccc(S(=O)(=O)C(C)C)cc4)cnc3N)on2)cc1,"enzyme activity, inhibitor",0.4 µM,inhibition,0%
CC(C)(C)c1nc2c(s1)c1nc(N)ncc1c1ccc(NS(=O)(=O)c3c(F)cccc3F)c(F)c12,"enzyme activity, inhibitor, radiometric",1 µM,remaining activity,103%
CN(c1nccc(-c2cnn3ncccc23)n1)C1CC1,cell-free assay,1 µM,remaining signal,100%
Cc1ccc(C(=O)NCc2ccsc2)cc1C#Cc1cn(C(C)C)c2ncnc(N)c12,"enzyme activity, inhibitor",1 µM,activity vs control,105%
CC(C)CCn1c(SCC(=O)Nc2ccccc2C(F)(F)F)nc2nccnc2c1=O,"enzyme activity, inhibitor",10 µM,inhibition,< 20%
COc1cc2ncnc(Nc3ccc(Oc4ccccc4)cc3C)c2cc1OC,"enzyme activity, inhibitor",1 µM,inhibition,1%
Cc1noc([C@H]2C[C@@H](c3ccc(C(F)(F)F)cc3)CN(C(=O)N3CCS(=O)(=O)C3)C2)n1,"cell-free assay, competition with immobilised ligand",1 µM,remaining binding,92%
CN1CC(Oc2cnc(C#N)cc2-c2ccn3nc(NC(=O)C4CC4)cc3c2)C1,"enzyme activity, inhibitor",1 µM,inhibition,1%
C[C@@H](c1cccc(C#N)c1)n1cc(Cl)cc(C(N)=O)c1=N,"cell-free assay, competition with immobilised ligand",1 µM,remaining binding,96%
CCN(CC)c1ccc(C2=NNC(=O)CC2C)cc1[N+](=O)[O-] (centres unmarked),"enzyme activity, inhibitor",10 µM,remaining activity,110%
CCc1ccccc1C(=O)Nc1n[nH]c2c(C)c(F)c(C3C(C#N)=C(C)N(C)C(C)=C3C#N)cc12,"cell-free assay, competition with immobilised ligand",1 µM,remaining binding,100%
CC(C)c1ccc(NC(=O)c2cccs2)c(-c2nc3ccccc3[nH]c2=O)c1,"enzyme activity, inhibitor",1 µM,activity vs control,85%
CS(=O)(=O)NCC[C@H](NC(=O)c1cncc2c1cnn2-c1ccc(F)cc1)c1ccnc(S(C)(=O)=O)c1,"cell-free assay, competition with immobilised ligand",1 µM,remaining binding,88%
C=CC(=O)Nc1cc(Nc2nccc(Nc3cc(Cl)c(F)cc3C(C)(C)O)n2)c(OC)cc1N1CC[C@@H](N(C)C)C1,"enzyme activity, inhibitor",1 µM,inhibition,6%
COc1ccc2c(c1)O[C@@H](c1ccc(OC)c(OC)c1)C[C@H]2NC(=O)C1(c2ccc3c(c2)OC(F)(F)O3)CC1,"cell-free assay, competition with immobilised ligand",1 µM,remaining binding,100%
COc1cc(Cl)c(C(=O)N[C@@H](CN[C@H]2CC[C@@H](N)CC2)Cc2ccc(C#N)cc2)cc1-c1ccc(CN[C@H](C)c2ccc(C)cc2)o1,"enzyme activity, inhibitor",1 µM,remaining activity,98%
